In ChEMBL document CHEMBL2010774, “Cytotoxic apigenin derivatives from Chrysopogon aciculatis” (J Nat Prod, 2012):

Assays:
Format in all cases: functional, cell-based
MCF7 = experiment: Cytotoxicity against human MCF7 cells after 48 hrs by alamar blue assay; settings: MCF7, 48 h
Method in brief: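 MCF-7, a human breast cancer cell line.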

NCI-H460 = experiment: Cytotoxicity against human NCI-H460 cells after 48 hrs by alamar blue assay; settings: NCI-H460, 48 h
Method in brief: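 H460, a human lung cancer cell line.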

CCRF-CEM = experiment: Cytotoxicity against human CEM cells after 48 hrs by alamar blue assay
Method in brief: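 CEM, a human leukemia cell line.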

HT-29 = experiment: Cytotoxicity against human HT-29 cells after 48 hrs by alamar blue assay; settings: HT-29, 48 h
Method in brief: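 HT-29, a human colon cancer cell line.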

| Compound | IC50 (MCF7) [µM] | IC50 (NCI-H460) [µM] | IC50 (CCRF-CEM) [µM] | IC50 (HT-29) [µM] |
| --- | --- | --- | --- | --- |
| C[C@H]1O[C@@H](c2c(O)cc(O)c3c(=O)cc(-c4ccc(O)cc4)oc23)C[C@H](O)[C@H]1O | 75 | 12 | 2.58 | 10 |
| COc1cc(O)c2c(=O)cc(-c3ccc(O)cc3)oc2c1[C@H]1CC(=O)[C@H](O)[C@@H](C)O1 [ACICULATINONE] | 18.4 | 18.1 | 13.3 | 11.6 |
| COc1cc(O)c2c(=O)cc(-c3ccc(O)cc3)oc2c1[C@H]1C[C@H](O)[C@H](O)[C@@H](C)O1 [ACICULATIN] | 3.16 | 46.9 | 2.65 | 26 |
| COc1cc(O)c2c(=O)cc(-c3ccc(O[C@@H]4O[C@H](CO)[C@@H](O)[C@H](O)[C@H]4O)cc3)oc2c1[C@H]1C[C@H](O)[C@H](O)[C@@H](C)O1 | > 100 | > 100 | > 100 | > 100 |
| C[C@H]1O[C@@H](c2c(O)cc(O)c3c(=O)cc(-c4ccc(O)cc4)oc23)C[C@H](O)[C@@H]1O | 6.35 | 18.2 | 4.42 | 25.3 |
| COc1cccc2c1C(=O)c1c(O)c3c(c(O)c1C2=O)C[C@@](O)(C(=O)CO)C[C@@H]3O[C@H]1C[C@H](N)[C@H](O)[C@H](C)O1 [DOXORUBICIN] | 2.5 | – | – | 6.04 |
